In ChEMBL document CHEMBL4229333, “Effects of rigidity on the selectivity of protein kinase inhibitors” (Eur J Med Chem, 2018):
Converted amounts (≈) assume the structure as drawn.

Columns and labels:
[1] = target: Dual specificity protein kinase CLK2 (Homo sapiens) (UniProt P49760); assay: Inhibition of CLK2 (unknown origin) at 1 uM by mobility shift microfluidics platform based assay relative to control
[2] = target: Vascular endothelial growth factor receptor 3 (Homo sapiens) (UniProt P35916); assay: Inhibition of FLT4 (unknown origin) at 1 uM by mobility shift microfluidics platform based assay relative to control
[3] = target: Mitogen-activated protein kinase kinase kinase kinase 2 (Homo sapiens) (UniProt Q12851); assay: Inhibition of MAP4K2 (unknown origin) at 1 uM by mobility shift microfluidics platform based assay relative to control
[4] = target: Tyrosine-protein kinase ITK/TSK (Homo sapiens) (UniProt Q08881); assay: Inhibition of ITK (unknown origin) at 1 uM by mobility shift microfluidics platform based assay relative to control
[5] = target: Mitogen-activated protein kinase kinase kinase kinase 5 (Homo sapiens) (UniProt Q9Y4K4); assay: Inhibition of MAP4K5 (unknown origin) at 1 uM by mobility shift microfluidics platform based assay relative to control
[6] = target: Protein kinase C iota type (Homo sapiens) (UniProt P41743); assay: Inhibition of PKC-iota (unknown origin) at 1 uM by mobility shift microfluidics platform based assay relative to control
[7] = target: MAP/microtubule affinity-regulating kinase 4 (Homo sapiens) (UniProt Q96L34); assay: Inhibition of MARK4 (unknown origin) at 1 uM by mobility shift microfluidics platform based assay relative to control
[8] = target: Tyrosine-protein kinase Srms (Homo sapiens) (UniProt Q9H3Y6); assay: Inhibition of SRMS (unknown origin) at 1 uM by mobility shift microfluidics platform based assay relative to control
[9] = target: Ephrin type-B receptor 1 (Homo sapiens) (UniProt P54762); assay: Inhibition of EPH-B1 (unknown origin) at 1 uM by mobility shift microfluidics platform based assay relative to control
[10] = target: Serine/threonine-protein kinase PAK 4 (Homo sapiens) (UniProt O96013); assay: Inhibition of PAK4 (unknown origin) at 1 uM by mobility shift microfluidics platform based assay relative to control
[11] = target: Protein kinase C theta type (Homo sapiens) (UniProt Q04759); assay: Inhibition of PKC-theta (unknown origin) at 1 uM by mobility shift microfluidics platform based assay relative to control
[12] = target: SRSF protein kinase 1 (Homo sapiens) (UniProt Q96SB4); assay: Inhibition of SRPK1 (unknown origin) at 1 uM by mobility shift microfluidics platform based assay relative to control
[13] = target: Tyrosine-protein kinase Mer (Homo sapiens) (UniProt Q12866); assay: Inhibition of MER (unknown origin) at 1 uM by mobility shift microfluidics platform based assay relative to control
[14] = target: Serine/threonine-protein kinase haspin (Homo sapiens) (UniProt Q8TF76); assay: Inhibition of HASPIN (unknown origin) at 1 uM by mobility shift microfluidics platform based assay relative to control
[15] = target: Protein kinase C eta type (Homo sapiens) (UniProt P24723); assay: Inhibition of PKC-eta (unknown origin) at 1 uM by mobility shift microfluidics platform based assay relative to control
[16] = target: Dual specificity tyrosine-phosphorylation-regulated kinase 1A (Homo sapiens) (UniProt Q13627); assay: Inhibition of DYRK1A (unknown origin) at 1 uM by mobility shift microfluidics platform based assay relative to control
[17] = target: Serine/threonine-protein kinase BRSK2 (Homo sapiens) (UniProt Q8IWQ3); assay: Inhibition of BRSK2 (unknown origin) at 1 uM by mobility shift microfluidics platform based assay relative to control
[18] = target: Interleukin-1 receptor-associated kinase 4 (Homo sapiens) (UniProt Q9NWZ3); assay: Inhibition of IRAK4 (unknown origin) at 1 uM by mobility shift microfluidics platform based assay relative to control
[19] = target: Protein kinase C zeta type (Homo sapiens) (UniProt Q05513); assay: Inhibition of PKC-zeta (unknown origin) at 1 uM by mobility shift microfluidics platform based assay relative to control
[20] = target: Homeodomain-interacting protein kinase 4 (Homo sapiens) (UniProt Q8NE63); assay: Inhibition of HIPK4 (unknown origin) at 1 uM by mobility shift microfluidics platform based assay relative to control
[21] = target: Ephrin type-A receptor 2 (Homo sapiens) (UniProt P29317); assay: Inhibition of EPH-A2 (unknown origin) at 1 uM by mobility shift microfluidics platform based assay relative to control
[22] = target: Ephrin type-A receptor 4 (Homo sapiens) (UniProt P54764); assay: Inhibition of EPH-A4 (unknown origin) at 1 uM by mobility shift microfluidics platform based assay relative to control
[23] = target: Serine/threonine-protein kinase PAK 6 (Homo sapiens) (UniProt Q9NQU5); assay: Inhibition of PAK6 (unknown origin) at 1 uM by mobility shift microfluidics platform based assay relative to control
[24] = target: Mitogen-activated protein kinase 13 (Homo sapiens) (UniProt O15264); assay: Inhibition of P38-delta (unknown origin) at 1 uM by mobility shift microfluidics platform based assay relative to control
[25] = target: Serine/threonine-protein kinase SIK2 (Homo sapiens) (UniProt Q9H0K1); assay: Inhibition of SNF1LK2 (unknown origin) at 1 uM by mobility shift microfluidics platform based assay relative to control
[26] = target: Serine/threonine-protein kinase LATS1 (Homo sapiens) (UniProt O95835); assay: Inhibition of LATS1 (unknown origin) at 1 uM by mobility shift microfluidics platform based assay relative to control
[27] = target: Serine/threonine-protein kinase PAK 3 (Homo sapiens) (UniProt O75914); assay: Inhibition of PAK3 (unknown origin) at 1 uM by mobility shift microfluidics platform based assay relative to control
[28] = Solubility of compound at 37 degC incubated for 24 hrs by HPLC method; type: physicochemical
[29] = target: Ephrin type-B receptor 3 (Homo sapiens) (UniProt P54753); assay: Inhibition of EPH-B3 (unknown origin) at 1 uM by mobility shift microfluidics platform based assay relative to control
[30] = target: Non-receptor tyrosine-protein kinase TYK2 (Homo sapiens) (UniProt P29597); assay: Inhibition of TYK2 (unknown origin) at 1 uM by mobility shift microfluidics platform based assay relative to control
[31] = Apparent permeability from basolateral to apical side in human Caco2 cells in absence of P-gp inhibitor by LC-MS/MS analysis; type: ADME, cell-based; conditions: Caco-2
In short: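 Caco-2 monolayer permeability, measured apical-to-basolateral and basolateral-to-apical. Compound concentrations were quantified by LC-MS/MS, and apparent permeability coefficients (Papp, cm/s) were calculated from them.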

[32] = target: Inhibitor of nuclear factor kappa-B kinase subunit beta (Homo sapiens) (UniProt O14920); assay: Inhibition of IKK-beta (unknown origin) at 1 uM by mobility shift microfluidics platform based assay relative to control
[33] = target: Serine/threonine-protein kinase TAO3 (Homo sapiens) (UniProt Q9H2K8); assay: Inhibition of TAOK3 (unknown origin) at 1 uM by mobility shift microfluidics platform based assay relative to control

Sequence of Ephrin type-A receptor 2 (Homo sapiens) (P29317 whole entry): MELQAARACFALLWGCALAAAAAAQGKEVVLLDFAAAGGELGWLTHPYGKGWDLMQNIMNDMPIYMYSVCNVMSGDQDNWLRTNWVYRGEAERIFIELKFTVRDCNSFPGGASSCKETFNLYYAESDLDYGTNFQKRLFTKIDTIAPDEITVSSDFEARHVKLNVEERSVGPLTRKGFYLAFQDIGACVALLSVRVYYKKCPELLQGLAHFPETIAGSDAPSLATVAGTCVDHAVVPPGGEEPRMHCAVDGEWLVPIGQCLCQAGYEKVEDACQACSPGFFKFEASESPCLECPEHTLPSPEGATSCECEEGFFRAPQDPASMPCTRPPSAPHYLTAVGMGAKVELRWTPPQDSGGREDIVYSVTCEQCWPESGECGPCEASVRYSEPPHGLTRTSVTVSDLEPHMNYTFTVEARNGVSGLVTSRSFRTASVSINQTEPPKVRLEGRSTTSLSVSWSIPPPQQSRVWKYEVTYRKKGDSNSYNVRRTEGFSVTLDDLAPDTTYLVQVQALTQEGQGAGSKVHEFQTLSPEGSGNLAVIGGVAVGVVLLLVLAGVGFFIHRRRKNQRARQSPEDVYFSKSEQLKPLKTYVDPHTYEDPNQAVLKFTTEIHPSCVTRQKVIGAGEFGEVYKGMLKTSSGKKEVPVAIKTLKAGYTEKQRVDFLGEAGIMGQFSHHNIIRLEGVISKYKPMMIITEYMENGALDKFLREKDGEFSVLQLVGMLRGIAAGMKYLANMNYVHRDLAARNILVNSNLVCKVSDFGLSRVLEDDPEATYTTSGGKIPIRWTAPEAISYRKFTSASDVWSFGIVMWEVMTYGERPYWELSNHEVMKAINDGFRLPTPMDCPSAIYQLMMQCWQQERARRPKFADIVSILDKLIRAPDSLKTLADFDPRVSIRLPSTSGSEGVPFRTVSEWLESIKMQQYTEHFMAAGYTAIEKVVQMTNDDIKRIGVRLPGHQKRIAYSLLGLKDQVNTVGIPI
Sequence of Ephrin type-A receptor 4 (Homo sapiens) (P54764 whole entry): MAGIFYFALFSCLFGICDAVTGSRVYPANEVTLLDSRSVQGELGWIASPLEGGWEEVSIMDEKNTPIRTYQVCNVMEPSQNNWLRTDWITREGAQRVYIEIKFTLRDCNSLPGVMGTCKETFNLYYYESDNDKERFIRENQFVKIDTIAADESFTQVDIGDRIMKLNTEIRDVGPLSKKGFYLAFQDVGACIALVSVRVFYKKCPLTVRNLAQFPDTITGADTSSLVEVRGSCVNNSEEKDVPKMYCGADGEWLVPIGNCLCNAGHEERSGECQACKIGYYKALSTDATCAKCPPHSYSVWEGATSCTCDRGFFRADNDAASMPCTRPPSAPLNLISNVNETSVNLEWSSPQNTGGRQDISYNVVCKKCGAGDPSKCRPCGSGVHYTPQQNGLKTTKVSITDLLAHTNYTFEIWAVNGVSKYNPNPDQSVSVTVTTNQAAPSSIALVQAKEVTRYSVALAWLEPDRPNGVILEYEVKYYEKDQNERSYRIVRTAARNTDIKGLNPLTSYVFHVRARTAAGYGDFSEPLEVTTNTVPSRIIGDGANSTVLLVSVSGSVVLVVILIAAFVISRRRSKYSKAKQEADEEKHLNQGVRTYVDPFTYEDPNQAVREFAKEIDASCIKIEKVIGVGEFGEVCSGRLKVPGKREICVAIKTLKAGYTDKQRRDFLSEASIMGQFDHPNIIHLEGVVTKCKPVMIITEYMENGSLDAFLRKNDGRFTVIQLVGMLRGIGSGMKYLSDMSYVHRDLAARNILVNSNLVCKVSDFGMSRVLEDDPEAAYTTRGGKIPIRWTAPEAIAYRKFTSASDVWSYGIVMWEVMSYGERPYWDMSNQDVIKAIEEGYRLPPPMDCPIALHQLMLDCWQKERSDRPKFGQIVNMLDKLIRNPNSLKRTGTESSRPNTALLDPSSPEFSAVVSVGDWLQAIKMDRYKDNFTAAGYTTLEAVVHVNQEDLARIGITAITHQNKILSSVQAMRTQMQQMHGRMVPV
Sequence of Vascular endothelial growth factor receptor 3 (Homo sapiens) (P35916 whole entry): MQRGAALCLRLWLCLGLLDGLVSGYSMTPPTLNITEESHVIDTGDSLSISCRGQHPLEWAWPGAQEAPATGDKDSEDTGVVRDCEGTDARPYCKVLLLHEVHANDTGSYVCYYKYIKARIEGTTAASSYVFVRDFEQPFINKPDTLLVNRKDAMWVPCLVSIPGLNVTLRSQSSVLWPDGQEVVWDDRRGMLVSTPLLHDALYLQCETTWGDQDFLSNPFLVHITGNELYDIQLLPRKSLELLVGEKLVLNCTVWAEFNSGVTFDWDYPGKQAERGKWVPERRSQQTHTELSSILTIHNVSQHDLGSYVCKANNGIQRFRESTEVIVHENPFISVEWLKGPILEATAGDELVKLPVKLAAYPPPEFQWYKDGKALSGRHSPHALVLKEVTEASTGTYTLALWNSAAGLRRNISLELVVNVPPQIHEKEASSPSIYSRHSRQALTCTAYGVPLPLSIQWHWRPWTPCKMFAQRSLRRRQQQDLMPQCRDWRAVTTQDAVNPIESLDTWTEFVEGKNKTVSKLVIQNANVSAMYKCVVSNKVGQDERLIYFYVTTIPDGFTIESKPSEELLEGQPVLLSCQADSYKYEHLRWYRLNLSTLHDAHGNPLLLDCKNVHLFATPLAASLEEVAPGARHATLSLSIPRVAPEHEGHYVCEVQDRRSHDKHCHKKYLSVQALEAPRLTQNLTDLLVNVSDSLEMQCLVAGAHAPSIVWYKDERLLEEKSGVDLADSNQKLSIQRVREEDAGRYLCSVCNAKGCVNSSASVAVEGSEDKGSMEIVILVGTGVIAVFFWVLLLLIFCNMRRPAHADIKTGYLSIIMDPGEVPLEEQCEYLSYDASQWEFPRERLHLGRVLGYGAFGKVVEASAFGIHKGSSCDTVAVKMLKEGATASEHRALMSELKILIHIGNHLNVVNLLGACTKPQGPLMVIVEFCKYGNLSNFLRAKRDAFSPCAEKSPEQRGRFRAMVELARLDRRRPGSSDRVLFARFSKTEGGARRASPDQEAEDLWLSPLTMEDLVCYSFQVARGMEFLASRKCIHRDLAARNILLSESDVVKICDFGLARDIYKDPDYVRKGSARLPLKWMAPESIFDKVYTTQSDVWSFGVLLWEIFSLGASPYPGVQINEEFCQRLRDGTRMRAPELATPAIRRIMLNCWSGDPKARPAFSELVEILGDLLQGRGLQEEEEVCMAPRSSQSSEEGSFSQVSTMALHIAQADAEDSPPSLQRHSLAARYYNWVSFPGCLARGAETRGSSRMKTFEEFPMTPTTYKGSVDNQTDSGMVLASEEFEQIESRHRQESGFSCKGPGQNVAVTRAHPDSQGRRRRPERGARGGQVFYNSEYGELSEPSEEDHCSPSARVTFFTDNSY
Sequence of Ephrin type-B receptor 1 (Homo sapiens) (P54762 whole entry): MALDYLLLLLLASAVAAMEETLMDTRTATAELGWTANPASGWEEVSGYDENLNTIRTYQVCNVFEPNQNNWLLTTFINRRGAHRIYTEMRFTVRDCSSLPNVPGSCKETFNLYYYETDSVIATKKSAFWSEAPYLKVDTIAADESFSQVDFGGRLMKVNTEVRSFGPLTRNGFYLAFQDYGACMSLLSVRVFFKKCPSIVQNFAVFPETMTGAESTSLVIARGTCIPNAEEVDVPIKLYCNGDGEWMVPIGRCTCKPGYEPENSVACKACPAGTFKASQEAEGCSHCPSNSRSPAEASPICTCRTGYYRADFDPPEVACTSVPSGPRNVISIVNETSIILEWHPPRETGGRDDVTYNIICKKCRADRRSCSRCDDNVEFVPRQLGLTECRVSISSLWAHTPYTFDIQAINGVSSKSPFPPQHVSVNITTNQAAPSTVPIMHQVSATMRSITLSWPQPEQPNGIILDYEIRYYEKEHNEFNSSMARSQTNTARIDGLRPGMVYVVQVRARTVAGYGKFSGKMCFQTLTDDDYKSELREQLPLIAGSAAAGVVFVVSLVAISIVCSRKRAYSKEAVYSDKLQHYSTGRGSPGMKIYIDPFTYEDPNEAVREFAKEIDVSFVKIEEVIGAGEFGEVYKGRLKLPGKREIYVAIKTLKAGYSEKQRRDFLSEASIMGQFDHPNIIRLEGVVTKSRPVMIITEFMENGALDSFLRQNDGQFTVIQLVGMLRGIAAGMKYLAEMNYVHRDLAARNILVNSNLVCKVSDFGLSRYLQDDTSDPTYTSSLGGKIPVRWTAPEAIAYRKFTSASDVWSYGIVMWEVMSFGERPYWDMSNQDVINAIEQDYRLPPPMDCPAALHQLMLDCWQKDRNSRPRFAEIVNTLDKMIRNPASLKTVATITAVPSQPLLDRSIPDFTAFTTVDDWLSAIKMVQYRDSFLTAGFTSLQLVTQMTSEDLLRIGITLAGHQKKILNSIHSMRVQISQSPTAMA
Sequence of Tyrosine-protein kinase Srms (Homo sapiens) (Q9H3Y6 whole entry): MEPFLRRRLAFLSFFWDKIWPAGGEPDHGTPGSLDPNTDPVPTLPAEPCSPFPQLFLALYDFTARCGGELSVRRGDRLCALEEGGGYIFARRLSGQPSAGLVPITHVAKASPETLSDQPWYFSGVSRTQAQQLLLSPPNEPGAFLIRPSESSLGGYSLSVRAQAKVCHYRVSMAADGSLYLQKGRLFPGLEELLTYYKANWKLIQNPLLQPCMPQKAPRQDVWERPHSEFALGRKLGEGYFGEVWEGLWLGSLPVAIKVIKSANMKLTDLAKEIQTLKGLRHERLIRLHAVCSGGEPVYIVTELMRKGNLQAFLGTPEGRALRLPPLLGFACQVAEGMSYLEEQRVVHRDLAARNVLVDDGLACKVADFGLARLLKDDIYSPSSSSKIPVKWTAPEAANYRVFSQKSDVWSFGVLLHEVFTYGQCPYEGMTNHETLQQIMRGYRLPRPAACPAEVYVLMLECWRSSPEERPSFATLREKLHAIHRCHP

| Compound | inhibition [1] [%] | inhibition [2] [%] | inhibition [3] [%] | inhibition [4] [%] | inhibition [5] [%] | inhibition [6] [%] | inhibition [7] [%] | inhibition [8] [%] | inhibition [9] [%] | inhibition [10] [%] | inhibition [11] [%] | inhibition [12] [%] | inhibition [13] [%] | inhibition [14] [%] | inhibition [15] [%] | inhibition [16] [%] | inhibition [17] [%] | inhibition [18] [%] | inhibition [19] [%] | inhibition [20] [%] | further results |
| --- | --- | --- | --- | --- | --- | --- | --- | --- | --- | --- | --- | --- | --- | --- | --- | --- | --- | --- | --- | --- | --- |
| CC(C)n1nc(C#Cc2cccc3cc(-c4cccc(C(F)(F)F)c4)ncc23)c2c(N)ncnc21 | -1 | 97 | 24 | 10 | 33 | 2 | -1 | 20 | 84 | 2 | -2 | 2 | 0 | 1 | 2 | 2 | 0 | 3 | 4 | 9 | inhibition [21]: 90%; inhibition [22]: 95%; inhibition [23]: 3%; inhibition [24]: 2%; inhibition [25]: 10%; inhibition [26]: 3%; inhibition [27]: 1%; solubility at 24 h [28]: 60 µM (≈ 28.3 µg/mL); inhibition [29]: 86%; inhibition [30]: 2%; Papp B→A [31]: 2.6 ×10⁻⁶ cm/s; inhibition [32]: 2%; inhibition [33]: 33% |
| CC(C)n1nc(C#Cc2cccc(NC(=O)c3cccc(C(F)(F)F)c3)c2)c2c(N)ncnc21 | 5 | 99 | 67 | 23 | 66 | -3 | -4 | 55 | 97 | 0 | 0 | 1 | 6 | 5 | -5 | 2 | -3 | 2 | 2 | 29 | inhibition [21]: 100%; inhibition [22]: 99%; inhibition [23]: -1%; inhibition [24]: 0%; inhibition [25]: 7%; inhibition [26]: -4%; inhibition [27]: 2%; solubility at 24 h [28]: 161 µM (≈ 74.8 µg/mL); inhibition [29]: 98%; inhibition [30]: 31%; Papp B→A [31]: 1 ×10⁻⁶ cm/s; inhibition [32]: 22%; inhibition [33]: 37% |
